Published values collected from several papers.
Lines come from different studies, so protocols differ.
Observed: cell growth or viability

For O=C(NCc1ccc(Cl)cc1)C1CC1c1ccccc1 (stereo not drawn), the CC50 was > 100 µM (BHK-21; MTT).
With Clc1ccc(CCC(Cn2ccnc2)Sc2c(Cl)cccc2Cl)cc1 (stereo not drawn) the CC50 was 34.9 µM (Vero; WST-1; 18 h).
With COc1cc(Nc2ccnc3ccc(Br)cc23)cc(OC)c1OC the CC50 was 28.6 µM (Vero; resazurin).
The CC50 of O=C(Nc1ncc([N+](=O)[O-])s1)c1ccco1 is reported as > 10 µM (BHK-21; MTT).
For CC(=O)c1cccc(NC(=O)C(=O)[C@H](CC(C)C)NC(=O)[C@H](CC(C)C)NC(=O)[C@H](CC(C)C)NC(=O)OCc2ccccc2)c1, the CC50 was 17.7 µM (Vero; ATP luminescence; 48 h).
The CC50 of Cc1cc(N)c2cc(NC(=O)Nc3ccc4nc(C)cc(N)c4c3)ccc2n1 is reported as 49 µM (BHK-21; MTT; 42 h).
The CC50 of C[C@H]1[C@H](OC(=O)CCC(=O)O)O[C@@H]2O[C@@]3(C)CC[C@H]4[C@H](C)CC[C@@H]1[C@@]24OO3 is reported as 29.2 µM (Vero; WST-1; 18 h).
Nc1ccc(-c2ccc(Nc3cc(S(=O)(=O)O)c(N)c4c3C(=O)c3ccccc3C4=O)cc2)c(S(=O)(=O)O)c1 gave a CC50 of 177 µM (BHK-21; MTT; 42 h).
C=CC(=O)Nc1cccc(-c2snc3cc(-c4ccc(N)c(OC)c4)cnc23)c1 has a CC50 of 21 µM (Vero; resazurin).
For OCCCCCCC1COOC2(CCCCCCCCCCC2)OOC1, the CC50 was 3.4 µM (BHK-21; WST-1; 72 h).
The CC50 of O=C(Nc1ncc([N+](=O)[O-])s1)c1cc(Cl)ccc1Cl is reported as > 100 µM (BHK-21; MTT).
With Cc1cc(C)cc([C@@H]2C[C@H]2C(=O)NC(C(=O)NC2CC2)c2ccc(C)c(C)c2)c1 (stereo partly drawn) the CC50 was ~10 µM (BHK-21; MTT; 24 h).
